{"source": "paper PMC4527612", "about": "(Journal of inorganic biochemistry, 2014)", "key": {"[1]": {"test_system": "HeLa (cervix carcinoma)", "assay": "Dark cytotoxicity, Trypan blue exclusion test", "type": "cell-based, human", "conditions": "read-out: IC50 (μM) ± S.E.M. HeLa, 48 h incubation", "outline": "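HeLa cells were grown in DMEM with 10% FBS, 2 mM L-glutamine and penicillin/streptomycin at 37 °C. They were seeded at 0.5 × 10^6/mL in glass vials, given 24 h, then exposed for 48 h in the dark to test compound in distilled water at various concentrations. Cells were trypsinised, stained 5–15 min with 0.4% Trypan blue and counted by hemocytometer. […] IC50 was derived from at least three experiments, mean ± S.E.M.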"}, "[2]": {"test_system": "KCL-22 (chronic myeloid leukemia in blast crisis)", "conditions": "read-out: IC50 (μM) ± S.E.M. KCL-22, dark; cited from earlier work"}, "[3]": {"test_system": "KCL-22 (chronic myeloid leukemia in blast crisis)", "assay": "Dark cytotoxicity, Trypan blue exclusion test", "type": "cell-based, human"}, "[4]": {"test_system": "human normal leukocytes (HNL)", "assay": "Cytotoxicity on normal cells, trypan blue exclusion assay", "type": "cell-based"}, "[5]": {"test_system": "KCL-22 cell line", "assay": "Comet assay", "type": "cell-based, human", "conditions": "for % DNA in tail, Mean ± S.E.M. / % DNA in tail, Median / L/H, Mean ± S.E.M. / L/H, Median / OTM, Mean ± S.E.M. / OTM, Median: KCL-22", "outline": "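KCL-22 cells were treated 24 h after seeding for 2 h at three concentrations of test compound, with untreated cells as control. Cells were embedded in 0.5% low-melting agarose on slides precoated with 1% agarose and lysed 1 h at 4 °C (2.5 M NaCl, 100 mM EDTA, 10 mM Tris, 1% Triton X-100, pH 10). DNA was unwound 40 min (300 mM NaOH, 1 mM EDTA, pH >13), then electrophoresed at 4 °C for 25 min at 25 V, 300 mA. Slides were neutralised with 0.4 M Tris pH 7.5, stained with 20 μg/mL ethidium bromide, and ≥150 cells scored (50 per triplicate slide). Analysis was by Mann–Whitney test.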"}, "[6]": {"test_system": "KCL-22 cell line", "assay": "Flow cytometric cell cycle analysis", "type": "cell-based, human", "outline": "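KCL-22 cells were exposed 24 h after seeding to three concentrations of test compound for 48 h. About 10^6 cells were fixed by dropwise addition of cold 70% ethanol on vortex, held overnight at 4 °C, and stored at −20 °C for up to a week. Cells were then washed twice in PBS and stained 30 min with 0.1 mg/mL RNase and 0.05 mg/mL propidium iodide. DNA content was read by flow cytometry, with doublets excluded by FSC/SSC. Phases were fitted with the Dean–Jett–Fox model.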"}, "[7]": {"assay": "Lipophilicity by thin-layer chromatographic retention factor Rf", "type": "physicochemical", "conditions": "silica, 1:1:8 KNO3-saturated H2O:H2O:CH3CN"}, "[8]": {"test_system": "HeLa, HEP-3B, LN-308, MCF-7 and KCL-22 human cancer cell lines", "assay": "Dose-dependent cytotoxicity curves in five cancer cell lines", "type": "cell-based", "conditions": "Fig. 3"}, "[9]": {"test_system": "HeLa cell line", "assay": "Cytokinesis block micronucleus"}, "[10]": {"test_system": "KCL-22 cells", "assay": "Photo-induced cytotoxicity, vital dye exclusion test", "type": "cell-based, human", "outline": "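After 24 h in glass vials, KCL-22 cells were preincubated 30 min with free-base porphyrin (distilled water) at various concentrations. They were then irradiated 25 min with a tungsten lamp (30 mW/cm2, 28,000 lx) through a 600–900 nm glass filter and incubated a further 48 h. Viable cells were counted by vital dye exclusion. Controls were dark-kept treated cultures and illuminated untreated cultures; Chlorin e6 was the positive control. IC50 came from dose–response curves, mean ± S.E.M.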"}, "[11]": {"test_system": "KCL-22 cells", "assay": "Dark toxicity of photosensitizers, vital dye exclusion test", "type": "cell-based, human", "conditions": "for IC50: read-out: IC50 (μM) ± S.E.M. Under dark", "outline": "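KCL-22 cells were grown in RPMI-1640 with 10% FBS, 2 mM L-glutamine and penicillin/streptomycin at 37 °C, then seeded in glass vials for 24 h. Free-base porphyrin in distilled water was added at various concentrations, and cells were kept in the dark without illumination for 48 h. Viable cells were counted by vital dye exclusion, with viability as % of intact control. IC50 came from dose–response curves, mean ± S.E.M. of at least three experiments.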"}, "[12]": {"test_system": "KCL-22 cells", "conditions": "read-out: IC50 (μM) ± S.E.M. Photo-induced; KCL-22, illumination; cited from earlier work"}, "[13]": {"test_system": "KCL-22 cells", "conditions": "read-out: IC50 (μM) ± S.E.M. Under dark; KCL-22, dark; cited from earlier work"}}, "note": "Read-outs that look alike come from different tables or passages of the source. Marks after values point to notes of the source that are not given here.", "data": [{"compound": "5,10,15,20-tetra(4′-N-allylpyridyl)porphinato Ag(II) tetranitrate [AgTAll4PyP]", "values": [{"measurement": "IC50", "setting": "[1]", "value": "26 ± 2.4", "unit": "µM"}, {"measurement": "IC50", "setting": "[2]", "value": "2.5 ± 1.1", "unit": "µM"}]}, {"compound": "C=CC[n+]1ccc(-c2c3nc(c(-c4cc[n+](CC=C)cc4)c4ccc([n-]4)c(-c4ccc(OCCCCCCCCCCCCCCCC)c(OC)c4)c4nc(c(-c5cc[n+](CC=C)cc5)c5ccc2[n-]5)C=C4)C=C3)cc1.O=[N+]([O-])[O-].O=[N+]([O-])[O-].O=[N+]([O-])[O-].[Ag+2]", "note": "[AgTriAll4PyMVanC16P, 5-Mono(3′-methoxy-4′-hexadecyloxyphenyl)-10,15,20-tri(4′-N-allylpyridyl) porphinato Ag(II) trinitrate]", "values": [{"measurement": "fold enhancement of cytotoxicity on metallation of H2TriAll4PyMVanC16P", "setting": "[3]; KCL-22, dark", "value": 5, "unit": "fold"}, {"measurement": "toxicity on normal cells (HNL) as compared to cisplatin", "setting": "[4]; HNL, trypan blue exclusion", "value": "significantly less toxic"}, {"measurement": "toxicity towards cancer (KCL-22) versus normal (HNL) cells", "setting": "[4]; although not significant", "value": "higher towards cancer versus normal cells"}, {"measurement": "% DNA in tail, Mean ± S.E.M.", "setting": "[5]; concentration IC50, 2 h", "value": "9.36 ± 0.68", "unit": "%"}, {"measurement": "% DNA in tail, Median", "setting": "[5]; concentration IC50, 2 h", "value": "7.14 ^* %"}, {"measurement": "L/H, Mean ± S.E.M.", "setting": "[5]; concentration IC50, 2 h", "value": "1.34 ± 0.01"}, {"measurement": "L/H, Median", "setting": "[5]; concentration IC50, 2 h", "value": "1.32 ^*"}, {"measurement": "OTM, Mean ± S.E.M.", "setting": "[5]; concentration IC50, 2 h", "value": "5.63 ± 0.42"}, {"measurement": "OTM, Median", "setting": "[5]; concentration IC50, 2 h", "value": "4.12 ^*"}, {"measurement": "% DNA in tail, Mean ± S.E.M.", "setting": "[5]; concentration IC50/5, 2 h", "value": "3.10 ± 0.20", "unit": "%"}, {"measurement": "% DNA in tail, Median", "setting": "[5]; concentration IC50/5, 2 h", "value": "3.11 ^* %"}, {"measurement": "L/H, Mean ± S.E.M.", "setting": "[5]; concentration IC50/5, 2 h", "value": "1.12 ± 0.01"}, {"measurement": "L/H, Median", "setting": "[5]; concentration IC50/5, 2 h", "value": "1.12 ^*"}, {"measurement": "OTM, Mean ± S.E.M.", "setting": "[5]; concentration IC50/5, 2 h", "value": "1.42 ± 0.08"}, {"measurement": "OTM, Median", "setting": "[5]; concentration IC50/5, 2 h", "value": "1.14 ^*"}, {"measurement": "% DNA in tail, Mean ± S.E.M.", "setting": "[5]; concentration IC50/20, 2 h", "value": "1.74 ± 0.14", "unit": "%"}, {"measurement": "% DNA in tail, Median", "setting": "[5]; concentration IC50/20, 2 h", "value": 1.74, "unit": "%"}, {"measurement": "L/H, Mean ± S.E.M.", "setting": "[5]; concentration IC50/20, 2 h", "value": "1.08 ± 0.00"}, {"measurement": "L/H, Median", "setting": "[5]; concentration IC50/20, 2 h", "value": 1.07}, {"measurement": "OTM, Mean ± S.E.M.", "setting": "[5]; concentration IC50/20, 2 h", "value": "0.93 ± 0.06"}, {"measurement": "OTM, Median", "setting": "[5]; concentration IC50/20, 2 h", "value": 0.58}, {"measurement": "DNA damage (Comet assay)", "setting": "[5]; concentrations IC50/5 and IC50, KCL-22, 2 h after application", "value": "induce the breakage of DNA molecule"}, {"measurement": "DNA damage (Comet assay)", "setting": "[5]; low (IC50/20) concentration, KCL-22, 2 h", "value": "no effect"}, {"measurement": "number of cells in G2 phase", "setting": "[6]; KCL-22, 48 h", "value": "not changed"}, {"measurement": "S-phase cell number", "setting": "[6]; KCL-22, IC50/2, IC50, IC60, 48 h", "value": "significantly increased"}, {"measurement": "cells in G1 phase", "setting": "[6]; KCL-22, IC50 or IC60 concentration, 48 h", "value": "statistically significant reduction"}, {"measurement": "lipophilicity, TLC retention factor Rf, compared to tetracationic analog", "setting": "[7]", "value": "gained significantly in lipophilicity"}, {"measurement": "concentration at which toxicity starts", "setting": "[8]", "value": "~ 1 μM"}, {"measurement": "MN (micronucleus) formation in binucleate cells", "setting": "[9]; all concentrations applied, from IC50/5 to IC60, HeLa", "value": "did not induce MN formation"}, {"measurement": "CBPI (cytokinesis block proliferation index)", "setting": "[9]; concentration IC50, HeLa", "value": "1.33 ± 0.002"}, {"measurement": "CBPI, % of negative control", "setting": "[9]; concentration IC50, HeLa", "value": 91, "unit": "%"}, {"measurement": "CBPI, % of negative control", "setting": "[9]; concentration IC50/2, HeLa", "value": 94, "unit": "%"}, {"measurement": "CBPI (cytokinesis block proliferation index)", "setting": "[9]; concentration IC50/2, HeLa, listed as Ag porphyrin", "value": "1.37 ± 0.004"}, {"measurement": "CBPI (cytokinesis block proliferation index)", "setting": "[9]; concentration IC50/2, HeLa, listed as Amphiphilic Ag porphyrin", "value": "no effect"}, {"measurement": "CBPI, % of negative control", "setting": "[9]; concentration IC50/5, HeLa", "value": 97, "unit": "%"}, {"measurement": "CBPI (cytokinesis block proliferation index)", "setting": "[9]; concentration IC50/5, HeLa, listed as Ag porphyrin", "value": "1.42 ± 0.034"}, {"measurement": "CBPI (cytokinesis block proliferation index)", "setting": "[9]; concentration IC50/5, HeLa, listed as Amphiphilic Ag porphyrin", "value": "no effect"}, {"measurement": "CBPI (cytokinesis block proliferation index)", "setting": "[9]; concentration IC60, HeLa", "value": "1.20 ± 0.002"}, {"measurement": "CBPI, % of negative control", "setting": "[9]; concentration IC60, HeLa", "value": 82, "unit": "%"}]}, {"compound": "C=Cc1c(C)c2cc3nc(c(CC(=O)O)c4[nH]c(cc5nc(cc1[nH]2)C(C)=C5CC)c(C)c4C(=O)O)[C@@H](CCC(=O)O)[C@@H]3C", "note": "[Chlorin e6, reference compound]", "values": [{"measurement": "IC50", "setting": "[10]; Homo sapiens, KCL-22, read-out: IC50 (μM) ± S.E.M. Photo-induced", "value": "4 ± 0.2", "unit": "µM"}, {"measurement": "IC50", "setting": "[11]; Homo sapiens, KCL-22, 48 h", "value": "> 50", "unit": "µM"}]}, {"compound": "N.N.[Cl][Pt][Cl]", "note": "[Cisplatin, cisplatin, reference compound]", "values": [{"measurement": "concentration at which toxicity starts", "setting": "[8]", "value": "~ 0.2 μM"}]}, {"compound": "C=CC[n+]1ccc(-c2c3nc(c(-c4cc[n+](CC=C)cc4)c4ccc([nH]4)c(-c4cc[n+](CC=C)cc4)c4nc(c(-c5cc[n+](CC=C)cc5)c5ccc2[nH]5)C=C4)C=C3)cc1", "note": "[H2TAll4PyP, 5,10,15,20-tetra(4′-N-allylpyridyl)porphyrin tetrabromide]", "values": [{"measurement": "IC50", "setting": "[12]", "value": 50, "unit": "µM"}, {"measurement": "IC50", "setting": "[13]", "value": "> 1600", "unit": "µM"}]}, {"compound": "C=CC[n+]1ccc(-c2c3nc(c(-c4cc[n+](CC=C)cc4)c4ccc([nH]4)c(-c4ccc(OCCCCCCCCCCCCCCCC)c(OC)c4)c4nc(c(-c5cc[n+](CC=C)cc5)c5ccc2[nH]5)C=C4)C=C3)cc1.[Br-].[Br-].[Br-]", "note": "[H2TriAll4PyMVanC16P, 5-Mono(3′-methoxy-4′-hexadecyloxyphenyl)-10,15,20-tri(4′-N-allylpyridyl) porphine tribromide]", "values": [{"measurement": "fold by which IC50 upon illumination is lower than IC50 under the dark", "setting": "[10]; KCL-22", "value": "more than 35 fold"}, {"measurement": "fold more phototoxic than Chlorin e6", "setting": "[10]; KCL-22, illumination", "value": 5, "unit": "fold"}, {"measurement": "fold increase in cytotoxicity over tetracationic analog H2TAll4PyP", "setting": "[11]; KCL-22, dark", "value": "more than 60 fold"}, {"measurement": "IC50", "setting": "[11]; KCL-22, dark, 48 h", "value": "25 ± 2", "unit": "µM"}, {"measurement": "lipophilicity, TLC retention factor Rf, compared to tetracationic analog", "setting": "[7]", "value": "gained dramatically in lipophilicity"}]}, {"compound": "O=[N+]([O-])[O-].[Ag+]", "note": "[Silver nitrate]", "values": [{"measurement": "toxicity on KCL-22 cell line", "setting": "[3]; at up to 20 μM concentration, data not shown", "value": "no toxicity"}]}]}
